This is a sample that favours compounds with a hit; in the whole collection about 2.4% have one here.
HMGR II inh = E. faecalis class II HMG-CoA reductase inhibition; purified E. faecalis HMGR, NADPH absorbance 340 nm kinetic; inhibition, % at 10 µM; hit rate 0.41% among 190,000; AID 1066;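 active = inhibition above a set limit, the median over all tested compounds plus 3 SD, cut at about 9.5% in these data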;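 note: enzyme runs in reverse so mevalonate oxidation gives rising NADPH absorbance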
Rad51 HR inh = Rad51 (human) homologous recombination inhibition; hRad51 DNA strand exchange, fluorescence dequenching; inhibition, % at 10 µM; hit rate 0.085% among 200,000; AID 1385;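 active = inhibition above 40% at the single screening dose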
Target sequence (Q06609 whole entry, looked up): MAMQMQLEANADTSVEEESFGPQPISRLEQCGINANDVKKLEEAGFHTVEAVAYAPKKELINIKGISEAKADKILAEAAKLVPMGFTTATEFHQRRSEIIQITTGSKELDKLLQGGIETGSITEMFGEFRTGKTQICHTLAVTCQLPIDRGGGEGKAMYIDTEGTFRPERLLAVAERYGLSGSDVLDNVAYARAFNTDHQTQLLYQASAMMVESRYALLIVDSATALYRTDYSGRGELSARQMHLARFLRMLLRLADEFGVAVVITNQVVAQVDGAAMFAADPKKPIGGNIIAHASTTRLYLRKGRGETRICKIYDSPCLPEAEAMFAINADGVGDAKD
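material = hRad51 filaments on single-stranded DNA | reagent = Donor/quencher-labelled 47-bp dsDNA substrate | compound = 10 µM final, single point | schedule = strand-exchange reaction 15 min at room temperature | measured by = fluorescein emission 520 nm, excitation 485 nm | read-out basis = % inhibition versus plate control and blank means | benchmarks = plate controls and plate blanks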
Yeast growth inh = chemicals that inhibit yeast BB579 growth in restrictive medium (lifespan-shortening candidates). S. cerevisiae BB579 growth, OD615, 48 h. inhibition, % at 10 µM. hit rate 0.51% among 140,000. AID 804;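 active = inhibition above a set limit, 3 SD over the mean compound inhibition, cut at about 44% in these data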
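Test system: DeaD yeast strain BB579 / Buffer or medium: restrictive glucose-based CSMM-D medium / Doses: single 10 µM dose / Schedule: 4 h cell preincubation, 48 h compound exposure, 30 °C humidified / Technique: culture absorbance at 615 nm / Controls: amphotericin B positive control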
Arbovirus anti = antivirals against arbovirus infection; arbovirus infection cell-based antiviral screen; inhibition, % at 10 µM; hit rate 0.37% among 200,000; in the data active = inhibition above about 30%
Yeast life ext = yeast lifespan extension | S. cerevisiae growth with nicotinamide, OD615; deaD strain in restrictive glucose medium | inhibition of the nicotinamide effect, % at 10 µM | hit rate 0.68% among 130,000 | AID 775;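 active = inhibition above a set limit, placed 3 SD over the median of all compounds, cut at about 26% in these data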
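assay system = DeaD-strain S. cerevisiae | buffer or medium = restrictive glucose medium | reagent = 1.5 mM nicotinamide | compound = 10 µM single point, 0.25% DMSO | incubation = 48 h compound exposure at 30 °C, humidified | signal = OD615 measurement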
Measles CPE = protection of cells from measles virus; Measles virus-infected cells, CPE protection, absorbance; protection (pct of control), % at 4 µM; hit rate 1.5% among 140,000; in the data active = protection mostly above about 24%, no sharp cut-off; inactive = mostly below about 26%
Each line names hits and unclear results; the compound was inactive in the other large screens.

COc1cc(C(O)CNC(C)C)cc(F)c1OC (stereo unspecified)	none (no result: HMGR II inh, Yeast growth inh, Arbovirus anti, Yeast life ext, Measles CPE)
Cc1cc(C)c(Cn2c(C(=O)O)c(C=O)c3ccccc32)c(C)c1	none (no result: Yeast growth inh, Yeast life ext, Measles CPE)
O=C1C2CCN(CC2)C1Cc1ccc(OCc2ccccc2)cc1 (stereo unspecified)	none (no result: Yeast growth inh, Yeast life ext, Measles CPE)
O=c1cccc2n1CC1CC2CN(Cc2cccc(Cl)c2Cl)C1 (stereo unspecified)	Measles CPE 43
COc1ccc(-n2c(/C=C/c3ccc4c(c3)OCO4)nc3ccccc3c2=O)cc1	none
COc1ccc(C(=O)c2nc3ccccc3n2C(C)C)cc1	none (no result: Yeast growth inh, Yeast life ext, Measles CPE)
Oc1c(Br)cc(Br)cc1CN1CCN(Cc2ccccc2)CC1	none
O=[N+]([O-])/C(Cl)=C1\NCCN1Cc1ccc(Cl)nc1	HMGR II inh 14 (no result: Yeast growth inh, Yeast life ext, Measles CPE)
CCN1C(=O)C(=C/C=C/c2ccco2)C(=O)N(CC)C1=S	Yeast life ext 34
O=C(Nc1ccc(F)cc1F)c1cccnc1Oc1cccc(C(F)(F)F)c1	Yeast life ext 36
CCN(CC)CCNC(=O)c1c(O)c2ccccc2n(Cc2ccccc2)c1=O	none
Oc1c(Br)cc(Br)cc1Oc1ccc(Br)cc1Br	Yeast growth inh 83
Cc1ccc(N(C)C(=O)Oc2ccc(C(=O)c3ccc(Cl)cc3)cc2)cc1	Yeast life ext 82
CCN(CC)P(c1n(C)cc[n+]1C)N(CC)CC	none (no result: Yeast growth inh, Yeast life ext, Measles CPE)
CCN(CC)CCCNC(=O)c1c(O)c2ccccc2n(Cc2ccccc2)c1=O	Measles CPE 77
Cc1ccc(-n2c(/C=C/c3ccc4c(c3)OCO4)nc3ccccc3c2=O)cc1	Measles CPE 26
Cc1ccc(/C=C2/C(=O)NC(=O)N(CCc3ccc(F)cc3)C2=O)o1	Yeast life ext 32
CC(C)N1C(=O)/C(=C/C=C/c2ccco2)C(=O)N(Cc2ccco2)C1=O	Measles CPE 26
NC1=NC(=O)C(c2ccccc2)O1 (stereo unspecified)	none (no result: Rad51 HR inh, Yeast growth inh, Yeast life ext, Measles CPE)
CN1C(=O)/C(=C/c2cccn2-c2ccc3ccccc3c2)C(=O)NC1=S	Yeast life ext 49
CSc1ccc(C(=O)C2CCCN(CCCn3cccn3)C2)cc1 (stereo unspecified)	none (no result: Rad51 HR inh, Yeast growth inh, Yeast life ext, Measles CPE)

Source: PubChem
